One series has as its system Plasmodium falciparum. Nature of the series: Antimalarial activity against Plasmodium falciparum 3D7 by [3H]hypoxanthine uptake. The format is functional, organism-based.
Another series concerns the target T1, Histone deacetylase (Plasmodium falciparum, UniProt Q9XYC7).
T1 sequence (Q9XYC7 whole entry): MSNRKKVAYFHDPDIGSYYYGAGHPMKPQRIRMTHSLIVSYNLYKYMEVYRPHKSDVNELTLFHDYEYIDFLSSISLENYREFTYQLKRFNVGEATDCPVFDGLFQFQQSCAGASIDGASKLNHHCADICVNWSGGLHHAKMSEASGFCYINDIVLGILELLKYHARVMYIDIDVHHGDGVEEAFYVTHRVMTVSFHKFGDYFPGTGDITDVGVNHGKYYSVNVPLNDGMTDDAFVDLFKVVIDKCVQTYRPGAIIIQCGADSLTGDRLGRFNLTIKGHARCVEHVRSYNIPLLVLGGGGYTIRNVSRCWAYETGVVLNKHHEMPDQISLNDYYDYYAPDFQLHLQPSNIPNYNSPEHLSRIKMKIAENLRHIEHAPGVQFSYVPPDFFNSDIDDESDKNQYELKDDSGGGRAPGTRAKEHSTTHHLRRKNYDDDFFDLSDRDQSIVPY
Nature of the series: Inhibition of Plasmodium falciparum HDAC1 expressed in Drosophila melanogaster S2 cells. The format is cell-based. A digest of the protocol: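 Recombinant pfHDAC-1 cDNA carrying a C-terminal HPC4 epitope tag was expressed in Drosophila S2 cells. A stable pool was selected with blasticidin after co-transfection, and the enzyme was purified via the HPC4 tag. Substrate characterisation used the fluorogenic peptide Ac-Leu-Gly-Lys(Ac)-AMC, with a Michaelis–Menten fit.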

A short description of series [1]: Growth inhibition of human MM1S cells. The format is cell-based. The following applies: mm1.s.
Another series deals with MM1.S. As to the kind of experiment: Inhibition of histone acetylation in human MM1S cells at 0.2 uM relative to untreated control. The format is functional.
Substrate in series [2]: Cc1cc(=O)oc2cc(NC(=O)[C@H](CCCCNC(=O)C(F)(F)F)NC(=O)OC(C)(C)C)ccc12
Nature of the series: (§1) Activity of Plasmodium falciparum HDAC1 expressed in Drosophila melanogaster S2 cells by Michaelis-Menten method. It is filed as cell-based. A digest of the protocol: (§2)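 pfHDAC-1 cDNA with a C-terminal HPC4 epitope tag was expressed in a stable blasticidin-selected Drosophila S2 pool and purified through the tag. Activity was measured on the acetyl-lysine AMC peptide substrates Ac-Leu-Gly-Lys(Ac)-AMC and Boc-Lys(trifluoroacetyl)-AMC. kcat and apparent Km were obtained by fitting the Michaelis–Menten model to the rate data.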

Substrate in series [3]: CC(=O)NCCCC[C@H](NC(=O)CNC(=O)[C@H](CC(C)C)NC(C)=O)C(=O)Nc1ccc2c(C)cc(=O)oc2c1
The description is as §1. The format is cell-based. The gist of the method: as §2

Consider 22 molecules from ChEMBL document CHEMBL1153423, “Identification and characterization of small molecule inhibitors of a class I histone deacetylase from Plasmodium falciparum” (J Med Chem, 2009).

Some results are limits rather than exact numbers.

Broadly, the IC50 is the midpoint of a concentration-inhibition curve. Read a low IC50 as greater potency. The Km is the substrate concentration at which the rate is half of its maximum. Usually kcat stands for the maximal rate divided by the concentration of active sites.

`O=C(CCCCCC(=O)NN/C=C/c1cc(O)ccc1Br)NO`: the IC50 came to 35 nM with Plasmodium falciparum and 49 nM against Histone deacetylase. The Activity result in series [1] is “Non-toxic”. For the same molecule, the “fold change (FC)” value in the series with MM1.S is reported as 1.

Take `COc1cc(/C=C/NNC(=O)CCCCCC(=O)NO)c(Br)cc1O`: the results for the IC50 in the series on Plasmodium falciparum and on Histone deacetylase were 47 nM and 59 nM, respectively. Moreover, the Activity entry in series [1] is “Non-toxic”. In the series with MM1.S, the “fold change (FC)” value came to 1.

With `O=C(CCCCCC(=O)NN/C=C/c1ccc(-n2ccnc2)cc1)NO`, the concentration for half-maximal inhibition (IC50) is 57 nM with Plasmodium falciparum and 15 nM against Histone deacetylase. In series [1], the Activity entry is listed as “Non-toxic”. Also, the “fold change (FC)” value in the series with MM1.S was determined as 1.

As to `O=C(CCCCCC(=O)NN/C=C/c1c(O)ccc2ccccc12)NO`, the IC50 with Plasmodium falciparum was found to be 20 nM; against Histone deacetylase, 41 nM. In addition, the Activity result in series [1] was “Non-toxic”. Further, in the series with MM1.S, the “fold change (FC)” value is 1.

For `CC(/C=C/C(=O)NO)=C\[C@@H](C)C(=O)c1ccc(N(C)C)cc1` [TRICHOSTATIN], the figures for the IC50 in the series on Plasmodium falciparum and against Histone deacetylase were 16 nM and 0.6 nM, respectively.

With `O=C(CCCCCC(=O)NN/C=C/c1cccnc1Br)NO`, the IC50 in the series on Plasmodium falciparum was determined as 22 nM; on Histone deacetylase, 36 nM. In series [1], the Activity result is recorded as “Non-toxic”. In addition, the “fold change (FC)” value with MM1.S amounted to 0.9.

As for `COc1cc(/C=C/NNC(=O)CCCCC(=O)NO)c(Br)cc1O`, the IC50 in the series with Plasmodium falciparum was determined as 498 nM; against Histone deacetylase it was 59 nM. The Activity result in series [1] is on record as “Non-toxic”. Besides, in the series on MM1.S, the “fold change (FC)” value stood at 1.2.

Consider `COc1ccc(Br)c(/C=C/NNC(=O)CCCCCC(=O)NO)c1`, for which the figures for the IC50 in the series on Plasmodium falciparum and against Histone deacetylase were > 500 nM and 22 nM, respectively. The Activity entry in series [1] is “Non-toxic”. In the series with MM1.S, the “fold change (FC)” value is reported as 1.1.

In the case of `O=C(CCCCCCC(=O)NN/C=C/c1c(O)cc(O)cc1O)NO`, the IC50 in the series with Plasmodium falciparum was determined as 50 nM; at Histone deacetylase it was 43 nM. For the same molecule, the Activity entry in series [1] is on record as “Non-toxic”. Also, the “fold change (FC)” value in the series on MM1.S was found to be 1.1.

As for `O=C(CCCCCCC(=O)NN/C=C/c1cc(O)ccc1O)NO`, the half-maximal inhibitory concentration (IC50) with Plasmodium falciparum amounted to 142 nM; against Histone deacetylase, 110 nM. The Activity result in series [1] was “Non-toxic”. The “fold change (FC)” value in the series on MM1.S stood at 1.1.

`CCC(=O)CCCCC[C@@H]1NC(=O)[C@H]2CCCCN2C(=O)[C@H]([C@@H](C)CC)NC(=O)[C@H](Cc2cn(OC)c3ccccc23)NC1=O` [APICIDIN]: the IC50 in the series on Plasmodium falciparum worked out at 33 nM.

As for `O=C(CCCCC(=O)NN/C=C/c1ccc(O)cc1Br)NO`, the concentration for half-maximal inhibition (IC50) was found to be 53 nM in the series on Plasmodium falciparum and 106 nM against Histone deacetylase. Moreover, the Activity result in series [1] is on record as “Non-toxic”. Further, in the series on MM1.S, the “fold change (FC)” value is 1.1.

Regarding `O=C(CCCCCC(=O)NN/C=C/c1cccc(O)c1)NO`, the IC50 in the series with Plasmodium falciparum was 99 nM; against Histone deacetylase, 59 nM. For the same molecule, in series [1], the Activity entry was “Non-toxic”. Further, in the series on MM1.S, the “fold change (FC)” value is reported as 1.2.

In the case of `O=C(CCCCCC(=O)NN/C=C/c1cc2c(cc1Br)OCO2)NO`, the IC50 with Plasmodium falciparum came out at 59 nM; against Histone deacetylase, 20 nM. Also, the Activity result in series [1] is listed as “Non-toxic”. Also, the “fold change (FC)” value with MM1.S is reported as 1.

`CN(C)c1ccc(/C=C/NNC(=O)CCCCCC(=O)NO)c(O)c1`: the IC50 is 24 nM in the series on Plasmodium falciparum and 37 nM against Histone deacetylase. In series [1], the Activity entry is on record as “Non-toxic”. Moreover, the “fold change (FC)” value in the series with MM1.S was 1.2.

Take `Cc1[nH]c2ccccc2c1CCNCc1ccc(/C=C/C(=O)NO)cc1` [PANOBINOSTAT]: the IC50 with Plasmodium falciparum stood at 21 nM.

In the case of `O=C1CCc2c(ccc3ccccc23)O1` [SPLITOMICIN], the IC50 in the series on Plasmodium falciparum and at Histone deacetylase was > 10000 nM each time.

Take `O=C(CCCCCC(=O)NN/C=C/c1ccccc1Cl)NO`: the results for the IC50 in the series with Plasmodium falciparum and against Histone deacetylase were 288 nM and 90 nM, respectively. For the same molecule, the Activity entry in series [1] is reported as “Non-toxic”. Moreover, the “fold change (FC)” value with MM1.S was determined as 0.9.

Consider `Nc1ccccc1NC(=O)c1ccc(CNC(=O)OCc2cccnc2)cc1` [ENTINOSTAT], for which the IC50 in the series on Plasmodium falciparum is > 10000 nM.

Take `O=C(CCCCC(=O)NN/C=C/c1cc(O)ccc1Br)NO`: the IC50 in the series on Plasmodium falciparum amounted to 30 nM; on Histone deacetylase it was 89 nM. Moreover, the Activity entry in series [1] is recorded as “Non-toxic”. The “fold change (FC)” value in the series on MM1.S amounted to 1.1.

Turning to `O=C(CCCCCC(=O)NN/C=C/c1ccccc1Br)NO`, the IC50 in the series with Plasmodium falciparum was determined as 15 nM; against Histone deacetylase, 37 nM. Moreover, the Activity entry in series [1] is “Non-toxic”. For the same molecule, in the series on MM1.S, the “fold change (FC)” value came to 1.1.

B1: Histone deacetylase (Plasmodium falciparum), Q9XYC7 (protein)
chain: MSNRKKVAYFHDPDIGSYYYGAGHPMKPQRIRMTHSLIVSYNLYKYMEVYRPHKSDVNELTLFHDYEYIDFLSSISLENYREFTYQLKRFNVGEATDCPVFDGLFQFQQSCAGASIDGASKLNHHCADICVNWSGGLHHAKMSEASGFCYINDIVLGILELLKYHARVMYIDIDVHHGDGVEEAFYVTHRVMTVSFHKFGDYFPGTGDITDVGVNHGKYYSVNVPLNDGMTDDAFVDLFKVVIDKCVQTYRPGAIIIQCGADSLTGDRLGRFNLTIKGHARCVEHVRSYNIPLLVLGGGGYTIRNVSRCWAYETGVVLNKHHEMPDQISLNDYYDYYAPDFQLHLQPSNIPNYNSPEHLSRIKMKIAENLRHIEHAPGVQFSYVPPDFFNSDIDDESDKNQYELKDDSGGGRAPGTRAKEHSTTHHLRRKNYDDDFFDLSDRDQSIVPY
For the molecule B1, in series [2], the Michaelis constant (Km) entry is “Not Active” and the catalytic constant (kcat) result was “Not Active”. In series [3], the Km was 30 µM and the kcat was found to be 0.19 s⁻¹.
